The source of these data is ChEMBL document CHEMBL3425456, “Boronic acid-containing CXCR1/2 antagonists: Optimization of metabolic stability, in vivo evaluation, and a proposed receptor binding model” (Bioorg Med Chem Lett, 2015).

Calls of active or inactive are those of the source. The calls are words filed in the database; no cut-off is given here.

In data set [1] the target is T1, Interleukin-8 receptors, CXCR1/CXCR2 (Homo sapiens, UniProt P25025+P25024).
T1 sequence (P25025 whole entry): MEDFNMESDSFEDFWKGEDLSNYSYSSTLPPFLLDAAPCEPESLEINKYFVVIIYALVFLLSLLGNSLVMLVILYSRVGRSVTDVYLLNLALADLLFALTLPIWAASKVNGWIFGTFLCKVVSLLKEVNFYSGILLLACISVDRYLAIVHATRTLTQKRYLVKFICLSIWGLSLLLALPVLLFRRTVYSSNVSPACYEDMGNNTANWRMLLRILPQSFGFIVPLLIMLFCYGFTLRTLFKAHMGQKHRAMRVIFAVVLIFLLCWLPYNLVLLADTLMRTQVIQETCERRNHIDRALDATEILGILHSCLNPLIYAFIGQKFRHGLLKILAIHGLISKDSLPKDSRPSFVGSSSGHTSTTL
T1 sequence (P25024 whole entry): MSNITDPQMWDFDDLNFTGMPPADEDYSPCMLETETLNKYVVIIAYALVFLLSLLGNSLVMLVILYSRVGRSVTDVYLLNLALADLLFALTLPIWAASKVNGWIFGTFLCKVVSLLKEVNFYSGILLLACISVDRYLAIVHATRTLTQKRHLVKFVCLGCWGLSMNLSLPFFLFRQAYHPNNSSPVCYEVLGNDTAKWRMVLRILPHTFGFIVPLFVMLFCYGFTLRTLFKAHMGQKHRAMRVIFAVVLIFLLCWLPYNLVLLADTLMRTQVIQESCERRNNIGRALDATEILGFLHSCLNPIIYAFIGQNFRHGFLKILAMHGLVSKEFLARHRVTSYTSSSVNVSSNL
The data set can be described thus: Antagonist activity at CXCR1/CXCR2 in human PMN cells assessed as inhibition of GROalpha-mediated intracellular calcium release. Type of data set: functional, cell-based.

Data set [2] addresses T2, C-X-C chemokine receptor type 1 (Homo sapiens, UniProt P25024).
T2 sequence (P25024 whole entry): T1 sequence (P25024 whole entry)
The data set can be described thus: Inhibition of CXCR1 (unknown origin) transfected with RBL cells. The format is cell-based.

Data set [3] has as its target T3, C-X-C chemokine receptor type 2 (Homo sapiens, UniProt P25025).
T3 sequence (P25025 whole entry): T1 sequence (P25025 whole entry)
The experiment in a line: Inhibition of CXCR2 (unknown origin) transfected with RBL cells. Type of data set: cell-based. In outline: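 RBL cells stably transfected with CXCR2 were used to measure antagonist activity at the receptor.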

In data set [4] the target is T3, C-X-C chemokine receptor type 2. The data set can be described thus: Inhibition of CXCR2 (unknown origin) expressed in PathHunter celline by beta-arrestin assay.
Data set [5] concerns Liver microsome. The data set can be described thus: Metabolic stability in rat liver microsomes assessed as compound remaining at 1 uM after 60 mins by LC-MS analysis. The format is ADME. To be noted: 1 h. In short, it runs like this: (§1)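 Compound at 1 µM was incubated with rat or monkey liver microsomes for 60 min at 37°C. Samples taken at 0 and 60 min were analysed by LC-MS for % parent remaining.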

Data set [6] can be described thus: Metabolic stability in monkey liver microsomes assessed as compound remaining at 1 uM after 60 mins by LC-MS analysis. The following applies: rhesus monkey, 1 h. Type of data set: ADME, Macaca mulatta. In short, it runs like this: as §1
Data set [7] concerns Rattus norvegicus. The data set can be described thus: AUC in rat at 1 mg/kg, iv by LC-MS/MS analysis. The following applies: in vivo. Type of data set: ADME, organism-based, Plasma. On the set-up: dose 1 mg/kg, route intravenous. In outline:
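Rats were dosed intravenously at 1 mg/kg. Plasma levels were measured by LC-MS/MS against a calibration curve of compound spiked into rat plasma and run alongside the samples. AUC was taken from the plasma concentration vs. time curve.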

In data set [8] the test system is Rattus norvegicus. The experiment in a line: AUC in rat at 1 mg/kg, po by LC-MS/MS analysis. Also noted: dose 1 mg/kg, route oral. The following applies: in vivo, BLD = below limit of detection. The format is ADME, organism-based, Plasma. In short, it runs like this: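 Rats were dosed at 1 mg/kg by oral gavage. Plasma levels were measured by LC-MS/MS against a concurrently run calibration curve of compound spiked into rat plasma.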

The subject of data set [9] is Rattus norvegicus. The experiment in a line: Inhibition of neutrophil influx in ozone Sprague-Dawley rat model of pulmonary inflammation assessed as decrease in PMN influx into lungs at 1 mg/kg, iv after 24 hrs. Type of data set: functional, organism-based. Also noted: dose 1 mg/kg. In outline: (§2)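 Sprague-Dawley rats, n = 4 per group, were dosed iv at 1 mg/kg (or vehicle) at t = 0, 5 and 9 h. They were exposed to air or 1 ppm ozone for 4 h and sacrificed at 24 h for bronchoalveolar lavage. BALF cells were Wright-Giemsa stained and counted (PMNs, macrophages). BALF protein was measured by Bradford assay as lung leakage.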

The subject of data set [10] is Rattus norvegicus. The data set can be described thus: Inhibition of macrophage influx in ozone Sprague-Dawley rat model of pulmonary inflammation at 1 mg/kg, iv after 24 hrs. Type of data set: functional, organism-based. Also noted: dose 1 mg/kg. In short, it runs like this:
as §2

In data set [11] the test system is Rattus norvegicus. The data set can be described thus: Inhibition of lung leakage in ozone Sprague-Dawley rat model of pulmonary inflammation at 1 mg/kg, iv after 24 hrs. On the set-up: dose 1 mg/kg. The format is functional, organism-based. In short, it runs like this: as §2

As for `COc1ccc(B(O)O)c(CSc2ccc(C(=O)Nc3ccc(F)cc3)cn2)c1`, in data set [1], the IC50 is reported as 80 nM.
Still for that read-out and setting: to `O=C(Nc1ccc(F)cc1)c1ccc(SCc2cc(F)ccc2B(O)O)nc1` belongs 52 nM; to `O=C(Nc1ccc(F)cc1)c1ccc(SCc2cccc(B(O)O)c2)nc1`, 1220 nM.
The same measure, in the same setting: to `O=C(Nc1ccc(F)cc1)c1ccc(SCCCCB(O)O)nc1` belongs 689 nM.
Turning to `O=C(Nc1ccc(F)cc1)c1ccc(SCc2ccccc2B(O)O)nc1`, the IC50 in data set [1] amounted to 38 nM; in [2], 903 nM; in data set [3], 356 nM; in data set [4], 730 nM. Moreover, the Stability in [5] was 37%; in [6], 25%. The AUC was 0.39 µM·h in data set [7] and “BLD” in data set [8].
Take `O=C(Nc1ccc(F)cc1)c1ccc(SCc2cc3c(cc2B(O)O)OCO3)nc1`: the IC50 in data set [1] is on record as greater than 10000 nM.
In the case of `O=C(Nc1ccc(F)cc1)c1ccc(SCc2cc(OC(F)(F)F)ccc2B(O)O)nc1`, the Stability is 92% in [5] and 95% in data set [6]. Besides, the AUC in data set [7] is 5.4 µM·h; in [8] it was “BLD”. Moreover, the inhibition entry in data set [9], in [10] and in [11] was “Active” in each case.
In the case of `O=C(Nc1ccc(F)cc1)c1ccc(SCc2ccc(B(O)O)cc2)nc1`, the IC50 in [1] was determined as 90 nM.
On the same count and under the same terms, the figure for `COc1cc(CSc2ccc(C(=O)Nc3ccc(F)cc3)cn2)c(B(O)O)cc1OC` is greater than 10000 nM; for `O=C(Nc1ccc(F)cc1)c1ccc(SCCc2ccccc2B(O)O)nc1` it is 387 nM.
